According to ChEMBL document CHEMBL4834438, “Synthesis and Biological Activity of Triterpene-Coumarin Conjugates” (J Nat Prod, 2021):
Active and inactive are the calls of the source. The calls are words filed in the database; no cut-off is given here.

Assays:
HT-29 [1] = experiment: Induction of apoptosis in human HT-29 cells assessed as total apoptosis at IC50 concentrations measured after 72 hrs by Annexin V-FITC/Propidium iodide staining based FACS cytometry analysis; assay type: functional
In short: (§1)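 Seeding in 24-well plates was 5 × 10^4 B16–F10, 6 × 10^4 HT29 or 15 × 10^4 Hep G2 per well, followed by 24 h growth. Cells were treated in triplicate for 72 h at the respective IC50. Harvested cells went into HEPES binding buffer (pH 7.4, 140 mM NaCl, 2.5 mM CaCl2), with Annexin V-FITC added for 15 min at room temperature in the dark, then PI just before FACScan. About 10 × 10^3 cells were counted per sample. Results are mean ± SEM, relative to untreated control.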

HT-29 [2] = experiment: Induction of mitochondrial membrane potential loss in human HT-29 cells assessed as fluorescence intensity at IC50 concentration measured after 72 hrs by rhodamine 123 staining based FACScan flow cytometry; assay type: functional, cell-based
In short: (§2)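 The medium was then renewed with dihydrorhodamine, which oxidizes to Rh123, for 1 h at 37 °C in 5% CO2. Cells were washed and resuspended in PBS, and fluorescence was read by FACScan (excitation 500, emission 536 nm). Three experiments, two replicates each, reported as mean ± SEM.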

HT-29 [3] = experiment: Induction of apoptosis in human HT-29 cells assessed as necrotic cells at IC50 concentrations measured after 72 hrs by Annexin V-FITC/Propidium iodide staining based FACS cytometry analysis; assay type: functional; in short: as §1
HepG2 [4] = experiment: Induction of apoptosis in human HepG2 cells assessed as total apoptosis at IC50 concentrations measured after 72 hrs by Annexin V-FITC/Propidium iodide staining based FACS cytometry analysis; assay type: functional; in short: as §1
B16-F10 [5] = experiment: Induction of apoptosis in mouse B16-F10 cells assessed as total apoptosis at IC50 concentrations measured after 72 hrs by Annexin V-FITC/Propidium iodide staining based FACS cytometry analysis; assay type: functional; in short: as §1
B16-F10 [6] = experiment: Induction of apoptosis in mouse B16-F10 cells assessed as necrotic cells at IC50 concentrations measured after 72 hrs by Annexin V-FITC/Propidium iodide staining based FACS cytometry analysis; assay type: functional; in short: as §1
HT-29 [7] = experiment: Cell cycle arrest in human HT-29 cells assessed as decrease in cells accumulation in S phase at IC50 concentrations measured after 72 hrs by Propidium iodide staining based FACS cytometry analysis; assay type: functional; set-up: scale not given: the % may be the effect or the level left
In short: (§3)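 Cells were seeded in 24-well plates (5 × 10^4 B16–F10 or 6 × 10^4 HT29 per well) and grown 24 h in DMEM with 10% FCS and 2 mM glutamine at 37 °C, 5% CO2. They were then exposed 72 h at the cancer-line IC50, washed in PBS, trypsinized and taken up in TBS, then in Vindelov buffer (RNase, PI, pH 8). Cells were kept on ice and given extra PI before reading. About 10 × 10^3 cells were read per run by FACS at 488 nm. Three experiments, two replicates each, reported as mean ± SEM.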

B16-F10 [8] = experiment: Induction of mitochondrial membrane potential loss in mouse B16-F10 cells assessed as fluorescence intensity at IC50 concentration measured after 72 hrs by rhodamine 123 staining based FACScan flow cytometry; assay type: functional, cell-based; in short: as §2
B16-F10 [9] = experiment: Cell cycle arrest in mouse B16-F10 cells assessed as decrease in cells accumulation in S phase at IC50 concentrations measured after 72 hrs by Propidium iodide staining based FACS cytometry analysis; assay type: functional; set-up: scale not given: the % may be the effect or the level left; in short: as §3
HepG2 [10] = experiment: Induction of mitochondrial membrane potential loss in human HepG2 cells assessed as fluorescence intensity at IC50 concentration measured after 72 hrs by rhodamine 123 staining based FACScan flow cytometry; assay type: functional, cell-based; in short: as §2
HepG2 [11] = experiment: Induction of apoptosis in human HepG2 cells assessed as necrotic cells at IC50 concentrations measured after 72 hrs by Annexin V-FITC/Propidium iodide staining based FACS cytometry analysis; assay type: functional; in short: as §1
B16-F10 [12] = experiment: Cell cycle arrest in mouse B16-F10 cells assessed as increase in cells accumulation in G0/G1 phase at IC50 concentrations measured after 72 hrs by Propidium iodide staining based FACS cytometry analysis; assay type: functional; in short: as §3
HT-29 [13] = experiment: Cell cycle arrest in human HT-29 cells assessed as increase in cells accumulation in G0/G1 phase at IC50 concentrations measured after 72 hrs by Propidium iodide staining based FACS cytometry analysis; assay type: functional; in short: as §3

SMILES | Activity (HT-29 [1]) | Activity (HT-29 [2]) | Activity (HT-29 [3]) | Activity (HepG2 [4]) | Activity (B16-F10 [5]) | Activity (B16-F10 [6]) | Activity (HT-29 [7]) | Activity (B16-F10 [8]) | Activity (B16-F10 [9]) | Activity (HepG2 [10]) | Activity (HepG2 [11]) | Activity (B16-F10 [12]) | Activity (HT-29 [13])
CC1(C)CC[C@]2(C(=O)NCCCNC(=O)/C=C/c3ccc(O)cc3)CC[C@]3(C)C(=CC[C@@H]4[C@@]5(C)C[C@@H](O)[C@H](O)C(C)(C)[C@@H]5CC[C@]43C)[C@@H]2C1 | 40% | inactive | 5% | 76% | 40% | 5% | 10% | inactive | 10% | Active | 5% | – | –
CC1(C)CC[C@]2(C(=O)NCCCNC(=O)c3cc4ccccc4oc3=O)CC[C@]3(C)C(=CC[C@@H]4[C@@]5(C)C[C@@H](O)[C@H](O)C(C)(C)[C@@H]5CC[C@]43C)[C@@H]2C1 | – | inactive | 5% | – | – | 5% | 10% | inactive | 10% | Active | 5% | inactive | inactive
CC1(C)CC[C@]2(C(=O)O)CC[C@]3(C)C(=CC[C@@H]4[C@@]5(C)C[C@@H](OC(=O)c6cc7ccccc7oc6=O)[C@H](OC(=O)c6cc7ccccc7oc6=O)C(C)(C)[C@@H]5CC[C@]43C)[C@@H]2C1 | 58% | inactive | 5% | 40% | – | 5% | 10% | inactive | 10% | Active | 5% | – | –
CC1(C)CC[C@]2(C(=O)NCCCNC(=O)Cc3cc(=O)oc4cc(O)ccc34)CC[C@]3(C)C(=CC[C@@H]4[C@@]5(C)C[C@@H](O)[C@H](O)C(C)(C)[C@@H]5CC[C@]43C)[C@@H]2C1 | – | inactive | 5% | 40% | 85% | 5% | 10% | inactive | 10% | Active | 5% | – | –
